Data: ChEMBL document CHEMBL3877250, “Design, synthesis, and biological evaluation of (2E)-(2-oxo-1, 2-dihydro-3H-indol-3-ylidene)acetate derivatives as anti-proliferative agents through ROS-induced cell apoptosis” (Eur J Med Chem, 2016)

What was measured:
HCT-116 [1] = experiment: Induction of apoptosis in human HCT116 cells assessed as late apoptotic cells at 8 uM after 48 hrs by Annexin V-FITC/propidium iodide staining based flow cytometry (reference value: 6.7%); assay type: functional
HCT-116 [2] = experiment: Induction of apoptosis in human HCT116 cells assessed as late apoptotic cells at 1 uM after 48 hrs by Annexin V-FITC/propidium iodide staining based flow cytometry (reference value: 6.7%); assay type: functional
HCT-116 [3] = experiment: Induction of apoptosis in human HCT116 cells assessed as late apoptotic cells at 16 uM after 48 hrs by Annexin V-FITC/propidium iodide staining based flow cytometry (reference value: 6.7%); assay type: functional
[4] = Cell cycle arrest in human HCT116 cells assessed as G1 phase accumulation at 3 uM after 48 hrs by Annexin V-FITC/propidium iodide staining based flow cytometry (reference value: 40.83%); assay type: functional; settings: HCT-116
[5] = Cell cycle arrest in human HCT116 cells assessed as G1 phase accumulation at 1 uM after 48 hrs by Annexin V-FITC/propidium iodide staining based flow cytometry (reference value: 40.83%); assay type: functional; settings: HCT-116
HCT-116 [6] = experiment: Induction of apoptosis in human HCT116 cells assessed as late apoptotic cells at 0.1 uM after 48 hrs by Annexin V-FITC/propidium iodide staining based flow cytometry (reference value: 6.7%); assay type: functional
[7] = Cell cycle arrest in human HCT116 cells assessed as G1 phase accumulation at 4 uM after 48 hrs by Annexin V-FITC/propidium iodide staining based flow cytometry (reference value: 40.83%); assay type: functional; settings: HCT-116
HCT-116 [8] = experiment: Induction of apoptosis in human HCT116 cells assessed as early apoptotic cells at 0.5 uM after 48 hrs by Annexin V-FITC/propidium iodide staining based flow cytometry (reference value: 3.8%); assay type: functional
Summary of the method: (§1)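 HCT116 seeded at 2×10^5 cells/well, cultured 6 h, then treated 48 h at 0.1, 0.5, 1, 4, 8 or 16 µM; DMSO (0.1%) served as vehicle. Cells washed twice in cold PBS, resuspended in binding buffer with FITC Annexin V and PI for 15 min at RT in the dark, diluted, and run on flow cytometry within 1 h.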

HCT-116 [9] = experiment: Induction of apoptosis in human HCT116 cells assessed as live cells at 8 uM after 48 hrs by Annexin V-FITC/propidium iodide staining based flow cytometry (reference value: 88.7%); assay type: functional
HCT-116 [10] = experiment: Induction of apoptosis in human HCT116 cells assessed as necrotic cells at 4 uM after 48 hrs by Annexin V-FITC/propidium iodide staining based flow cytometry (reference value: 0.8%); assay type: functional
[11] = Cell cycle arrest in human HCT116 cells assessed as S phase accumulation at 0.5 uM after 48 hrs by Annexin V-FITC/propidium iodide staining based flow cytometry (reference value: 28.43%); assay type: functional; settings: HCT-116
HCT-116 [12] = experiment: Induction of apoptosis in human HCT116 cells assessed as increase in intracellular reactive oxygen species at 0.17 to 8 uM by DCFH-DA probe-based flow cytometry; assay type: functional, cell-based; settings: TDE = time-dependent effect
Summary of the method: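 For the dose series, HCT116 cells were seeded at 5 × 10⁴ cells/well, grown 24 h, then exposed 3 h to DMSO or graded compound levels, with a Rosup positive group. Cells were washed with PBS and serum-free medium, loaded with DCFH-DA (1 μmol/L) in serum-free medium at 37 °C for 20 min, and ROS fluorescence was read by flow cytometry.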

[13] = Cell cycle arrest in human HCT116 cells assessed as sub-G1 phase accumulation at 4 uM after 48 hrs by Annexin V-FITC/propidium iodide staining based flow cytometry (reference value: 4.36%); assay type: functional; settings: HCT-116
[14] = Cell cycle arrest in human HCT116 cells assessed as G2/M phase accumulation at 1 uM after 48 hrs by Annexin V-FITC/propidium iodide staining based flow cytometry (reference value: 25.3%); assay type: functional; settings: HCT-116
HCT-116 [15] = experiment: Induction of apoptosis in human HCT116 cells assessed as necrotic cells at 16 uM after 48 hrs by Annexin V-FITC/propidium iodide staining based flow cytometry (reference value: 0.8%); assay type: functional
[16] = Cell cycle arrest in human HCT116 cells assessed as sub-G1 phase accumulation at 0.1 uM after 48 hrs by Annexin V-FITC/propidium iodide staining based flow cytometry (reference value: 4.36%); assay type: functional; settings: HCT-116
HCT-116 [17] = experiment: Induction of apoptosis in human HCT116 cells assessed as early apoptotic cells at 0.1 uM after 48 hrs by Annexin V-FITC/propidium iodide staining based flow cytometry (reference value: 3.8%); assay type: functional; summary of the method: as §1
[18] = Cell cycle arrest in human HCT116 cells assessed as G2/M phase accumulation at 0.5 uM after 48 hrs by Annexin V-FITC/propidium iodide staining based flow cytometry (reference value: 25.3%); assay type: functional; settings: HCT-116
HCT-116 [19] = experiment: Induction of apoptosis in human HCT116 cells assessed as live cells at 1 uM after 48 hrs by Annexin V-FITC/propidium iodide staining based flow cytometry (reference value: 88.7%); assay type: functional
[20] = Cytotoxicity against human SK-BR-3 cells assessed as growth inhibition at 20 uM after 72 hrs by CCK-8 assay; assay type: functional; settings: SK-BR-3, 72 h, read-out: GI
Summary of the method: (§2)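 Cells kept in RPMI 1640 with 10% heat-inactivated fetal calf serum and 1% streptomycin/penicillin at 37 °C, 5% CO2. After compound exposure, CCK-8 was added and cells were incubated 4 h at 37 °C, then absorbance was read at 450 nm. Viability is relative to untreated cells (100%). IC50 comes from nonlinear regression, mean of three separate determinations. Single-concentration screen at 20 µM.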

[21] = Cell cycle arrest in human HCT116 cells assessed as G1 phase accumulation at 0.1 uM after 48 hrs by Annexin V-FITC/propidium iodide staining based flow cytometry (reference value: 40.83%); assay type: functional; settings: HCT-116
[22] = Cytotoxicity against human HL60 cells assessed as growth inhibition at 20 uM after 72 hrs by CCK-8 assay; assay type: functional; settings: HL-60, 72 h, read-out: GI; summary of the method: as §2
HCT-116 [23] = experiment: Induction of apoptosis in human HCT116 cells assessed as early apoptotic cells at 16 uM after 48 hrs by Annexin V-FITC/propidium iodide staining based flow cytometry (reference value: 3.8%); assay type: functional; summary of the method: as §1
HCT-116 [24] = experiment: Induction of apoptosis in human HCT116 cells assessed as live cells at 16 uM after 48 hrs by Annexin V-FITC/propidium iodide staining based flow cytometry (reference value: 88.7%); assay type: functional
[25] = Antitumor activity against human HepG2 cells assessed as growth inhibition at 20 uM after 72 hrs by CCK-8 assay; assay type: functional; settings: HepG2, 72 h, read-out: GI; summary of the method: as §2
[26] = Cytotoxicity against human SW480 cells after 72 hrs by CCK-8 assay; assay type: functional, cell-based; settings: SW480, 72 h; summary of the method: as §2
[27] = Cell cycle arrest in human HCT116 cells assessed as G2/M phase accumulation at 3 uM after 48 hrs by Annexin V-FITC/propidium iodide staining based flow cytometry (reference value: 25.3%); assay type: functional; settings: HCT-116
[28] = Cell cycle arrest in human HCT116 cells assessed as S phase accumulation at 0.1 uM after 48 hrs by Annexin V-FITC/propidium iodide staining based flow cytometry (reference value: 28.43%); assay type: functional; settings: HCT-116
[29] = Cell cycle arrest in human HCT116 cells assessed as S phase accumulation at 2 uM after 48 hrs by Annexin V-FITC/propidium iodide staining based flow cytometry (reference value: 28.43%); assay type: functional; settings: HCT-116
[30] = Cytotoxicity against human MDA-MB-231 cells after 72 hrs by CCK-8 assay; assay type: functional, cell-based; settings: MDA-MB-231, 72 h; summary of the method: as §2

With `CC(C)(C)OC(=O)/C=C1/C(=O)Nc2ccccc21` the Activity (HCT-116 [1]) was 13.6%, the Activity (HCT-116 [2]) was 9.1% and the Activity (HCT-116 [3]) was 69.1%. It also gave an Activity [4] of 35.6%, an Activity [5] of 25.4% and an Activity (HCT-116 [6]) of 6.2%. The Activity [7] was 26.2%, the Activity (HCT-116 [8]) was 2.9% and the Activity (HCT-116 [9]) was 78.4%. The Activity (HCT-116 [10]) was 0.7%, the Activity [11] was 28.9% and the Activity (HCT-116 [12]) was “Tde”. The Activity [13] was 35.7%, the Activity [14] was 33.1% and the Activity (HCT-116 [15]) was 2.1%. It also gave an Activity [16] of 1.27%, an Activity (HCT-116 [17]) of 3.2% and an Activity [18] of 27.4%. For the same molecule, the Activity (HCT-116 [19]) was 87.9%, the inhibition of growth at 20 µM [20] was 87.3% and the Activity [21] was 40.8%. For the same molecule, the inhibition of growth at 20 µM [22] was 94.5%, the Activity (HCT-116 [23]) was 2.7% and the Activity (HCT-116 [24]) was 26.1%. It also gave an inhibition of growth at 20 µM [25] of 86.1%, an IC50 [26] of 5.68 µM and an Activity [27] of 22.6%. For the same molecule, the Activity [28] was 32.9%, the Activity [29] was 25.2% and the IC50 [30] was 2.52 µM.
